Test results reported in paper PMC6988732 (The Biochemical journal, 2013).
Where a chain is given by its changes, count along the chain named. Values joined by “and” are separate entries in the source; they are usually repeats but may differ in a detail not shown here. Equal entries are not always repeated. Where two headings read alike, the source gives them in different places.

Tests used:
PKCθC1B wild-type = biological target: T1, PKCθC1B wild-type (Mus musculus, UniProt Q02111); experiment: [3H]PDBu binding assay
T1 sequence (Q02111 232-281): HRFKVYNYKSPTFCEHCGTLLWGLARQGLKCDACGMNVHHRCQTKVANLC
How it was run: (§1)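 GST-cleaved mouse PKCθ C1B (residues 232–281), E. coli-expressed, affinity/gel-filtration purified. PEG-precipitation [3H]PDBu binding; Kd from saturable plus linear non-specific fit. Ki: [3H]PDBu at 2–5-fold each construct's Kd, DOG or SAG 1–100000 nM, dried from chloroform with phospholipid, sonicated. PS dependence: total phospholipid 100 μg/ml, PS 0–100%, remainder PC, relative to 100% PS. Means ± S.E.M., three independent experiments.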

PKCθC1B Y239A = biological target: T2, PKCθC1B Y239A (Mus musculus, UniProt Q02111, Y239A); experiment: [3H]PDBu binding assay
T2 sequence (Q02111 232-281 Y239A): T1 sequence (Q02111 232-281) with Y8A
How it was run: as §1

PKCθC1B T243A = biological target: T3, PKCθC1B T243A (Mus musculus, UniProt Q02111, T243A); experiment: [3H]PDBu binding assay
T3 sequence (Q02111 232-281 T243A): T1 sequence (Q02111 232-281) with T12A
How it was run: as §1

PKCθC1B W253G = biological target: T4, PKCθC1B W253G (Mus musculus, UniProt Q02111, W253G); experiment: [3H]PDBu binding assay
T4 sequence (Q02111 232-281 W253G): T1 sequence (Q02111 232-281) with W22G

PKCθC1B L255G = biological target: T5, PKCθC1B L255G (Mus musculus, UniProt Q02111, L255G); experiment: [3H]PDBu binding assay
T5 sequence (Q02111 232-281 L255G): T1 sequence (Q02111 232-281) with L24G
How it was run: as §1

PKCθC1B Q258G = biological target: T6, PKCθC1B Q258G (Mus musculus, UniProt Q02111, Q258G); experiment: [3H]PDBu binding assay
T6 sequence (Q02111 232-281 Q258G): T1 sequence (Q02111 232-281) with Q27G
How it was run: as §1

PKCδC1B L250D = conditions: in the presence or absence of PS; cited from earlier work
PKCδC1B L255D = conditions: in the presence or absence of PS; cited from earlier work
PKCδC1B L250R = conditions: cited from earlier work
PKCδC1B L255K = conditions: cited from earlier work
PKCδC1B L250K = conditions: cited from earlier work
PKCδC1B W252K = conditions: cited from earlier work
PKCδC1B = conditions: cited from earlier work
PKCδC1B W252G = conditions: PKCδC1B mutant homologous to W253G; ref Supplementary Table S1; cited from earlier work
PKCδC1B L254G = conditions: PKCδC1B mutant homologous to L255G; ref Supplementary Table S1; cited from earlier work
PKCδC1B Y238G = conditions: PKCδC1B mutant homologous to Y239A; ref Supplementary Table S1; cited from earlier work

Compound: CCCC(=O)O[C@@H]1[C@@H](C)[C@@]2(O)[C@@H](C=C(CO)C[C@]3(O)C(=O)C(C)=C[C@@H]23)[C@@H]2C(C)(C)[C@]12OC(=O)CCC [PDBu, phorbol 12,13-dibutyrate]
- [3H]PDBu binding at 5% PS (PKCθC1B wild-type; 5% PS in PS/PC, relative to binding at 100% PS): Approximately 30%
- [3H]PDBu binding in 100% PC (PKCθC1B wild-type; 100% PC (0% PS)): essentially no binding
- PDBu binding at 50% PS relative to the level at 100% PS (PKCθC1B wild-type; PS/PC mixture, total phospholipid 100 μg/ml, PKCθC1B): 90.5%
- Kd (PKCθC1B wild-type; read-out: PDBu Kd, PKCθ C1B WT, mean ± S.E.M. of triplicate independent experiments): 0.39 ± 0.2 nM
- PDBu binding at 50% PS relative to the level at 100% PS (PKCθC1B Y239A; PS/PC mixture, total phospholipid 100 μg/ml, Y239A): 130.7%
- PS percentage giving maximal [3H]PDBu binding (PKCθC1B Y239A; PS/PC mixtures, Y239A, decrease at 100% PS): 50–75%
- reduction in binding affinity compared with the wild-type (PKCθC1B Y239A; Y239A vs wild-type PKCθC1B (Kd for PDBu, Ki for DOG/SAG)): 8.51 fold and 9 fold
- Kd (PKCθC1B Y239A; read-out: PDBu Kd, PKCθ C1B Y239A, mean ± S.E.M.): 3.32 ± 0.34 nM
- PDBu binding at 50% PS relative to the level at 100% PS (PKCθC1B T243A; PS/PC mixture, total phospholipid 100 μg/ml, T243A): 98.2%
- reduction in binding affinity compared with the wild-type (PKCθC1B T243A; T243A vs wild-type PKCθC1B (Kd for PDBu, Ki for DOG/SAG)): 1.64 fold
- Kd (PKCθC1B T243A; read-out: PDBu Kd, PKCθ C1B T243A, mean ± S.E.M.): 0.64 ± 0.06 nM
- PDBu binding at 50% PS relative to the level at 100% PS (PKCθC1B W253G; PS/PC mixture, total phospholipid 100 μg/ml, W253G): 59.3%
- reduction in binding affinity compared with the wild-type (PKCθC1B W253G; W253G vs wild-type PKCθC1B (Kd for PDBu, Ki for DOG/SAG)): 7.56 fold and 8 fold
- Kd (PKCθC1B W253G; read-out: PDBu Kd, PKCθ C1B W253G, mean ± S.E.M.): 2.95 ± 0.19 nM
- reduction in binding affinity compared with the wild-type (PKCθC1B L255G; L255G vs wild-type PKCθC1B (Kd for PDBu, Ki for DOG/SAG)): 11.4 fold and 11 fold
- PDBu binding at 50% PS relative to the level at 100% PS (PKCθC1B L255G; PS/PC mixture, total phospholipid 100 μg/ml, L255G): 92.8%
- PS percentage giving maximal [3H]PDBu binding (PKCθC1B L255G; PS/PC mixtures, L255G, decrease at 100% PS): 50–75%
- Kd (PKCθC1B L255G; read-out: PDBu Kd, PKCθ C1B L255G, mean ± S.E.M.): 4.44 ± 0.56 nM
- PDBu binding at 50% PS relative to the level at 100% PS (PKCθC1B Q258G; PS/PC mixture, total phospholipid 100 μg/ml, Q258G): 85.7%
- reduction in binding affinity compared with the wild-type (PKCθC1B Q258G; Q258G vs wild-type PKCθC1B (Kd for PDBu, Ki for DOG/SAG)): 1720 fold
- Kd (PKCθC1B Q258G; read-out: PDBu Kd, PKCθ C1B Q258G, mean ± S.E.M.): 670 ± 150 nM
- effect of mutation on strong binding of PDBu (PKCδC1B L250D): completely abolished
- effect of mutation on strong binding of PDBu (PKCδC1B L255D): completely abolished
- reduction in PDBu binding (PKCδC1B L250R; in the absence of lipid): 6.6 fold
- reduction in PDBu binding (PKCδC1B L250R; in the presence of lipid): 340 fold
- reduction in PDBu binding (PKCδC1B L255K; in the absence of lipid): 2.9 fold
- reduction in PDBu binding (PKCδC1B L255K; in the presence of lipid): 250 fold
- binding affinity compared with the wild-type (PKCδC1B L250K; in the absence of the PS): remained almost the same
- effect on PDBu binding compared with the wild-type (PKCδC1B L250K; in the presence of PS): 3 fold
- activity at 50% PS as percent of the maximum activity (PKCδC1B W252K; 50% PS): approximately 55%
- binding affinity compared with the wild-type (PKCδC1B W252K; in the absence of the PS): remained almost the same
- effect on PDBu binding compared with the wild-type (PKCδC1B W252K; in the presence of PS): 3 fold
- activity at 50% PS (PKCδC1B): approximately 100%
- reduction in affinity for PDBu compared with the wild-type (PKCδC1B W252G): 31 fold
- reduction in affinity for PDBu compared with the wild-type (PKCδC1B L254G): > 1000 fold
- reduction in the binding affinity compared with the wild-type (PKCδC1B Y238G): 60 fold
